PMC9305466 (British Journal of Clinical Pharmacology, 2022)

What was measured:
JAK1 = conditions: GS‐829845 vs filgotinib; cited from earlier work
[1] = system: subjects with rheumatoid arthritis (RA); experiment: Exposure-safety analysis; assay type: in vivo, human; conditions: up to week 52; for exposures (AUC0‐24) by presence or absence of the five most frequent TEAEs: nausea, nasopharyngitis, upper respiratory tract infection, headache, hypertension
Summary of the method: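 Individual parent and metabolite exposures came from population PK models and were analysed separately for each analyte. Data were pooled from all five studies across all doses. Data collected after rerandomization and a switch of treatment group were excluded. Exposures were compared between subjects with and without each event (serious TEAEs, serious infections). Cmax was also evaluated.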

[2] = phase 1 studies; cited from earlier work
[3] = cited from earlier work; for effect of moderate hepatic impairment on exposure (AUC and C max): compared with matched healthy controls
[4] = system: subjects with moderately to severely active rheumatoid arthritis (RA); experiment: Exposure-efficacy analysis; assay type: in vivo, human; conditions: week 12; filgotinib 100 mg group
Summary of the method: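 Individual exposures came from population PK models (nonlinear mixed-effects), built separately for parent and active metabolite. Parent and metabolite exposures were combined as AUCeff, weighted by relative JAK1 inhibition potency. Data were pooled from 3 phase 3 and 2 phase 2 studies: dosed subjects with ≥1 PopPK parameter, plus placebo at week 12. Binary response was fit by nonlinear logistic (Emax on logit) regression, with Clopper-Pearson binomial CIs.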

[5] = system: JAK1‐related interleukin‐6 (IL‐6)‐induced phosphorylated signal transducer and activator of transcription 1 (pSTAT1); conditions: cited from earlier work

SMILES | potency relative to the parent (JAK1 preferential inhibitor), fold less potent (JAK1) | exposures (AUC0‐24) by presence or absence of the five most frequent TEAEs [1] | serious TEAEs and serious infections against exposures [1] | half‐life [2] | exposure in elderly subjects (≥75 years) compared with younger subjects [3] [fold] | exposure in subjects with severe renal impairment (RI), fold higher [3] [fold] | effect of moderate hepatic impairment on exposure (AUC and C max) [3] | ACR20 response rate [4] | maximum inhibition of pSTAT1 ([5]; plateaued at or above 200 mg total daily dose) | intermediate inhibition of pSTAT1 ([5]; total daily dose of 100 mg)
Nc1nc2cccc(-c3ccc(CN4CCS(=O)(=O)CC4)cc3)n2n1 [GS‐829845] | approximately 10 fold | similar | no exposure‐driven patterns were present | approximately 19 hours | 1.33 | 2.74 | no clinically relevant effect |  |  | 
O=C(Nc1nc2cccc(-c3ccc(CN4CCS(=O)(=O)CC4)cc3)n2n1)C1CC1 [filgotinib] |  | similar | no exposure‐driven patterns were present | ~7 h | 1.45 | 1.54 | no clinically relevant effect | approximately 70% | ~ 78% | ~ 47%
